Data: PubChem BioAssay
The source made the active and inactive calls.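 How the source made its calls, unless noted: active means Her2 level under about 52% in both replicate screens, with viability over 70% of control (limit read from the data); inconclusive means Her2 under the limit in one screen only, or viability under 70%; inactive means Her2 level above the set limit.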

Columns and labels:
[1] = biological target: Pantothenate synthetase (Mycobacterium tuberculosis (strain ATCC 25618 / H37Rv)) (UniProt P9WIL5); experiment: Recombinant Mtb pantothenate synthetase (PanC) inhibitors, coupled enzyme, confirmatory (AID 375; call rule not given here;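 further: 0% = full reaction with vehicle and 100% = no enzyme background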); conditions: coupled enzyme assay; at 10 µM, stronger effect = higher value
[2] = reducers of endogenous Her2 protein level, primary screen, SKBR3 breast tumor cells, AlphaScreen, ATP viability (AID 461); conditions: 18-24 h, measured here: SKBR3 viability, ATP luminescence, at 10 µM;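 on Her2 level: lower value means less Her2 protein in the cells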;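 on viability: percent of carrier control wells set as 100% viability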
[3] = biological target: Receptor tyrosine-protein kinase erbB-2 (Homo sapiens) (UniProt P04626); experiment: as above; conditions: 18-24 h, at 10 µM, stronger effect = lower value
[4] = SK-BR-3 cell growth inhibitors, pilot screen, 24 h, human (AID 572;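 active means viability at or below 10% of carrier control in both of two separate runs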;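 further: compound exposure lasted between 18 and 24 h rather than exactly 24 h; 100% = carrier-treated control wells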); conditions: SK-BR-3 viability, CellTiter-Glo luminescence, at 10 µM, stronger effect = lower value
[5] = HUVEC growth inhibition – cell-based, human, primary screen (AID 575;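 active means viability at or below 30% in both replicate assays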;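 further: 100% = median of untreated cell wells with 0.1% DMSO on each plate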); conditions: HUVEC proliferation, CellTiter-Glo luminescence, 72 h; at 10 µM; stronger effect = lower value
Outline: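 System: primary human umbilical vein endothelial cells; Quantity: 1250 endothelial cells in each well; Buffer or medium: supplemented EBM, 2% fetal bovine serum; Doses: one dose, 10 µM final, 0.1% DMSO; Incubation: 72 h compound incubation; Technique: ATP-based CellTiter-Glo luminescent read; Evaluation: percent of median DMSO-control luminescence; Controls: vehicle and MePR control wells.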

[6] = growth inhibitors of H69AR lung tumor, primary screen, human, duplicate replicates (AID 580;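 active means viability at or under a set limit in both replicates, limit being median viability minus 3 SD, cut at about 48% in these data, passing the limit was not always enough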;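 further: 100% = mean luminescence of untreated wells and 0% = no signal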); conditions: H69AR lung tumor cells viability, ATP luminescence, 72 h; at 10 µM; stronger effect = lower value
[7] = reversal of MRP1-mediated doxorubicin resistance, pilot screen, H69AR cells, doxorubicin co-treatment (AID 601;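 active means viability loss from added drug above about 55%, and viability with drug at most 40%, in both replicates, limit read from the data, passing the limit was not always enough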); conditions: CellTiter-Glo, 72 h, at 10 µM; for differential viability (reversal): stronger effect = higher value
[8] = 384-well plate pilot, post-Golgi transport modulator project, inhibition of yeast transport mutant growth (AID 636; in the data active means inhibition above about 31%); conditions: absorbance 615 nm, about 18 h, stronger effect = higher value
[9] = growth suppression of yeast trafficking mutant, preliminary HTS, modulators of trafficking downstream of Golgi apparatus project, 1536-format plate, OD 615 nm (AID 637; in the data active means inhibition above about 30%); conditions: yeast transport mutant growth, absorbance 615 nm, 18 h; stronger effect = higher value
[10] = H69AR cells + 2 uM doxorubicin, measured here: viability with 2 uM doxorubicin, stronger effect = lower value
[11] = H69AR cells, compound alone cytotoxicity

Pantothenate synthetase (Mycobacterium tuberculosis (strain ATCC 25618 / H37Rv)), sequence (P9WIL5 whole entry, looked up): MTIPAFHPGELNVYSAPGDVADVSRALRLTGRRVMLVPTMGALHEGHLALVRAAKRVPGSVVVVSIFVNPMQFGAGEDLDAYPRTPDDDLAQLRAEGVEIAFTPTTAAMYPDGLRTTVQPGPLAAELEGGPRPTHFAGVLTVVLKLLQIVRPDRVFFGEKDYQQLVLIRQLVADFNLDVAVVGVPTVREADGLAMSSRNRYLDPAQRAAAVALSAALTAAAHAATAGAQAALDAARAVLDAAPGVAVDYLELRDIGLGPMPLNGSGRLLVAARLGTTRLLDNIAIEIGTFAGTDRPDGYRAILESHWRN
Receptor tyrosine-protein kinase erbB-2 (Homo sapiens), sequence (P04626 whole entry, looked up): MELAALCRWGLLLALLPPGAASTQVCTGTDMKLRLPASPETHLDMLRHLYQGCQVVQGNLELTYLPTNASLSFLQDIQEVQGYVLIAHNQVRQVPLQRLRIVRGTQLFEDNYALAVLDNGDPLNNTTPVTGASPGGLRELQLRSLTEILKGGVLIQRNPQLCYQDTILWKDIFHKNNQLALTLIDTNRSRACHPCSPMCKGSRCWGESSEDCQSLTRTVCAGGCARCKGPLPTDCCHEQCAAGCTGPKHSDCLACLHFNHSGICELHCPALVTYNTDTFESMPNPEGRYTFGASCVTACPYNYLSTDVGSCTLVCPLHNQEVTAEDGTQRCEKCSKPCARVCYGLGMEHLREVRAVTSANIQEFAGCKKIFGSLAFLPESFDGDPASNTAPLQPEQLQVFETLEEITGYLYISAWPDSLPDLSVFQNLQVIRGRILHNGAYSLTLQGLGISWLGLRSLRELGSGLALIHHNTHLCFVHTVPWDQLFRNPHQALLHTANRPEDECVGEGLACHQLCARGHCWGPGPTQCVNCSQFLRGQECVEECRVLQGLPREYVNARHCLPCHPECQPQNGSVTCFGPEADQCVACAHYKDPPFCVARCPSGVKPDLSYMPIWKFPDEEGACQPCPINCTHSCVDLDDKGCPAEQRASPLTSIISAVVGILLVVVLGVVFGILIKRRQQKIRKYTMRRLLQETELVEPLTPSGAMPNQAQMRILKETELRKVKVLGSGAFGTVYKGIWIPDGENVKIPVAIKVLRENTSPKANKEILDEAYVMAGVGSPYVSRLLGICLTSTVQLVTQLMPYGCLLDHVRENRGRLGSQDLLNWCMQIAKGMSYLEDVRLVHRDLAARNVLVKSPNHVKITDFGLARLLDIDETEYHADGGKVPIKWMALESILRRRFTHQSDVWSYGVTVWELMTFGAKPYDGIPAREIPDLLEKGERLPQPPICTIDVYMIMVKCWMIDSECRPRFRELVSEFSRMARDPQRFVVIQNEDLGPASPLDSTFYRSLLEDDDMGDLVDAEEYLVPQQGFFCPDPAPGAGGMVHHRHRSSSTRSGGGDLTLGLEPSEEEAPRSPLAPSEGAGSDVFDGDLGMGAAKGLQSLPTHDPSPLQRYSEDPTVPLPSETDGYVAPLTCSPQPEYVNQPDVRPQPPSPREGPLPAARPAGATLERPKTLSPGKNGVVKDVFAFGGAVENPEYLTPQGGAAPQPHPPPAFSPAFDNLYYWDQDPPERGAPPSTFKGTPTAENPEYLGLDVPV

SMILES | inhibition [1] | viability [2] [%] | Her2 level [3] | viability [4] | viability [5] | viability [6] | differential viability (reversal) ([7]; H69AR cells + 2 uM doxorubicin) | viability [7, 10] [%] | viability [7, 11] [%] | inhibition [8] | inhibition [9]
O=C1CC(c2ccccc2)CC(O)=C1C=NCCN1CCN(C(=O)Cc2ccccc2)CC1 (configuration not stated) | 0% (inactive) | 122 | 97% (inactive) | 122% (inactive) | 91.2% (inactive) | 92.1% (inactive) | -2.69% (inactive) | 94.8 | 92.1 | -0.26% (inactive) | 11.5% (inactive)
O=C(c1ccc2nc3ccc(Cl)cc3c(=O)n2c1)N1CCC2(CC1)OCCO2 | 12% (inactive) | 97.5 | 91.5% (inactive) | 97.5% (inactive) | 98% (inactive) | 96.7% (inactive) | 1.37% (inactive) | 95.4 | 96.7 | -3.87% (inactive) | 1.94% (inactive)
c1ccc(C2CC3CC(c4ccco4)N2O3)cc1 (configuration not stated) | 0% (inactive) | 93 | 89.5% (inactive) | 93% (inactive) | 82.8% (inactive) | 113% (inactive) | 22.5% (inactive) | 90.9 | 113 | -0.4% (inactive) | -7.74% (inactive)
CCNc1ccc(P(=S)(N(C)C)N(C)C)cc1 | 1% (inactive) | 91 | 93% (inactive) | 91% (inactive) | 115% (inactive) | 88.2% (inactive) | -16.7% (inactive) | 105 | 88.2 | -7.92% (inactive) | -4.6% (inactive)
C[C@@]1(CO)[C@H](O)CC[C@@]2(C)[C@H]1CC[C@H]1C[C@@H]3C[C@@]12CC[C@]3(O)CO | 0% (inactive) | 108 | 81.5% (inactive) | 108% (inactive) | 49.2% (inactive) | 80.6% (inactive) | -28.1% (inactive) | 109 | 80.6 | – | –
Cn1c(=O)cc(OCC(=O)N2CCN(C3CCCCC3)CC2)c2ccccc21 | 0% (inactive) | 87 | 88% (inactive) | 87% (inactive) | 82% (inactive) | 85.2% (inactive) | 3.09% (inactive) | 82.1 | 85.2 | -1.47% (inactive) | -1.15% (inactive)
CC(C)OCCCNC(=O)c1c(N)n(CC2CCCO2)c2nc3ccccc3nc12 (configuration not stated) | 2% (inactive) | 100 | 71.5% (inactive) | 100% (inactive) | 55.2% (inactive) | 59.6% (inactive) | -19.6% (inactive) | 79.2 | 59.6 | -4.8% (inactive) | -4.13% (inactive)
Cc1ccc(CS(=O)(=O)CCC(=O)N2CCC3(CC2)OCCO3)cc1 | 7% (inactive) | 106 | 118% (inactive) | 106% (inactive) | 121% (inactive) | 97.7% (inactive) | 9.99% (inactive) | 87.7 | 97.7 | -4.87% (inactive) | -0.82% (inactive)
O=c1[nH]c(=O)n(CCc2ccc(F)cc2)c(O)c1C=NCCCn1ccnc1 | 0% (inactive) | 114 | 84% (inactive) | 114% (inactive) | 99.5% (inactive) | 102% (inactive) | 15.3% (inactive) | 86.8 | 102 | -4.8% (inactive) | 3.28% (inactive)
Cc1ccc(C(=O)C2CN3CCC2CC3)cc1 (configuration not stated) | 0% (inactive) | 93 | 91% (inactive) | 93% (inactive) | 94.3% (inactive) | 97.6% (inactive) | 4.27% (inactive) | 93.3 | 97.6 | -4.55% (inactive) | 4.5% (inactive)
CC(C)C(=O)N1CCN(CCN=Cc2c(O)n(C)c(=O)n(C)c2=O)CC1 | 3% (inactive) | 100 | 116% (inactive) | 100% (inactive) | 122% (inactive) | 96.5% (inactive) | -0.17% (inactive) | 96.7 | 96.5 | -5.39% (inactive) | -1.48% (inactive)
O=C(c1ccc(CS(=O)(=O)c2ccccc2)o1)N1CCC2(CC1)OCCO2 | 0% (inactive) | 90 | 112% (inactive) | 90% (inactive) | 96.5% (inactive) | 85% (inactive) | -6.95% (inactive) | 92 | 85 | -2.11% (inactive) | -2.73% (inactive)
CC(C)OC(=O)c1c(N)n(CC2CCCO2)c2nc3ccccc3nc12 (configuration not stated) | 5% (inactive) | 86.5 | 92.5% (inactive) | 86.5% (inactive) | 102% (inactive) | 94.7% (inactive) | 4.96% (inactive) | 89.7 | 94.7 | -1.58% (inactive) | -3.17% (inactive)
CCCCn1c(O)c(C(C)=Nc2cccc(C(=O)O)c2)c(=O)[nH]c1=O | 0% (inactive) | 108 | 106% (inactive) | 108% (inactive) | 89.4% (inactive) | 105% (inactive) | 4.39% (inactive) | 100 | 105 | -2.11% (inactive) | 9.02% (inactive)
